Test results reported in ChEMBL document CHEMBL1275524, “Activities of antifungal agents against yeasts and filamentous fungi: assessment according to the methodology of the European Committee on Antimicrobial Susceptibility Testing” (2008).
In brackets after ≈: the same amount, converted by molar mass.

Assays:
Fusarium oxysporum [1] = experiment: Antifungal activity against Fusarium oxysporum by EUCAST method; assay type: functional
Cryptococcus gattii [2] = experiment: Antifungal activity against Cryptococcus neoformans var. gattii; assay type: functional, Cryptococcus bacillisporus
Method in brief: (§1)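 EUCAST yeast microdilution, modified for nonfermentative yeasts: plates were sealed and agitated at 350 rpm and 30°C for 48 h.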

Saccharomyces cerevisiae [3] = experiment: Antifungal activity against Saccharomyces cerevisiae by EUCAST method; assay type: functional
Method in brief: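 EUCAST broth microdilution for yeasts in flat-bottom plates, RPMI 1640 with 2% glucose, inoculum 0.5 × 105 to 2.5 × 10^5 CFU/ml. […] MFC is the lowest concentration giving 99% killing.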

Clavispora lusitaniae = experiment: Antifungal activity against Candida lusitaniae; assay type: functional
Method in brief: (§2)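 Broth microdilution in flat-bottom plates in RPMI 1640 with 2% glucose; inoculum 0.5 × 105 to 2.5 × 10^5 CFU/ml. MICs were read spectrophotometrically at 24 h. AMB endpoint: ≥90% growth reduction vs drug-free control well. Azole and CPF endpoint: 50% reduction in optical density. MFC was taken as the lowest concentration giving 99% killing.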

Scedosporium apiospermum = experiment: Antifungal activity against Scedosporium apiospermum; assay type: functional
Method in brief: (§3)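 Broth microdilution following the EUCAST reference procedure for spore-forming moulds, in flat-bottom plates with RPMI 1640 plus 2% glucose. Inoculum was 2 × 10^5 to 5 × 10^5 CFU/ml. MICs were read visually at 24 and 48 h as 100% growth reduction versus a drug-free control for polyenes and azoles. MEC was used for caspofungin. Tests were run in duplicate and repeated twice.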

Rhizopus [4] = experiment: Antifungal activity against Rhizopus species; assay type: functional; method in brief: as §3
Fusarium solani = experiment: Antifungal activity against Fusarium solani by EUCAST method; assay type: functional
Candida parapsilosis = experiment: Antifungal activity against Candida parapsilosis by EUCAST method; assay type: functional; details: Lodderomyces parapsilosis; method in brief: as §2
Aspergillus niger [5] = experiment: Antifungal activity against Aspergillus niger; assay type: functional
Fusarium oxysporum [6] = experiment: Antifungal activity against Fusarium oxysporum; assay type: functional
Mucor hiemalis [7] = experiment: Antifungal activity against Mucor hiemalis by EUCAST method; assay type: functional
Cryptococcus gattii [8] = experiment: Antifungal activity against Cryptococcus neoformans var. gattii by EUCAST method; assay type: functional, Cryptococcus bacillisporus; method in brief: as §1
Saccharomyces cerevisiae [9] = experiment: Antifungal activity against Saccharomyces cerevisiae; assay type: functional
Method in brief: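 Broth microdilution following EUCAST for fermentative yeasts, in flat-bottom plates with RPMI 1640 plus 2% glucose. Inoculum was 0.5 × 10^5 to 2.5 × 10^5 CFU/ml. End points were read spectrophotometrically at 24 h: ≥90% growth reduction versus a drug-free control for amphotericin B, and 50% OD reduction for azoles and caspofungin. MFC was the lowest concentration giving 99% killing.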

Rhizomucor = experiment: Antifungal activity against Rhizomucor species; assay type: functional
Cunninghamella [10] = experiment: Antifungal activity against Cunninghamella species by EUCAST method; assay type: functional
Trichosporon asahii [11] = experiment: Antifungal activity against Trichosporon asahii by EUCAST method; assay type: functional
Method in brief: (§4)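 Nonfermentative yeasts were tested by the EUCAST microdilution recommendations with one change: plates were sealed and agitated at 350 rpm and 30°C for 48 h.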

Nakaseomyces glabratus [12] = experiment: Antifungal activity against Candida glabrata by EUCAST method; assay type: functional; method in brief: as §2
Nakaseomyces glabratus [13] = experiment: Antifungal activity against Candida glabrata; assay type: functional; method in brief: as §2
Aspergillus fumigatus = experiment: Antifungal activity against Aspergillus fumigatus by EUCAST method; assay type: functional
Trichosporon asahii [14] = experiment: Antifungal activity against Trichosporon asahii; assay type: functional; method in brief: as §4
Absidia [15] = experiment: Antifungal activity against Absidia species by EUCAST method; assay type: functional
Rhizopus [16] = experiment: Antifungal activity against Rhizopus species by EUCAST method; assay type: functional; method in brief: as §3
Absidia [17] = experiment: Antifungal activity against Absidia species; assay type: functional
[18] = Antifungal activity against Cryptococcus neoformans var. neoformans by EUCAST method; assay type: functional; details: Cryptococcus deneoformans; method in brief: as §1
[19] = Antifungal activity against Rhizopus microsporus var. oligosporus; assay type: functional; method in brief: as §3
Aspergillus niger [20] = experiment: Antifungal activity against Aspergillus niger by EUCAST method; assay type: functional
Mucor hiemalis [21] = experiment: Antifungal activity against Mucor hiemalis; assay type: functional
Sporothrix schenckii = experiment: Antifungal activity against Sporothrix schenckii by EUCAST method; assay type: functional; method in brief: as §3
Rhizopus arrhizus = experiment: Antifungal activity against Rhizopus oryzae by EUCAST method; assay type: functional; method in brief: as §3
Geotrichum candidum = experiment: Antifungal activity against Geotrichum candidum by EUCAST method; assay type: functional
Curvularia lunata = experiment: Antifungal activity against Curvularia lunata; assay type: functional
[22] = Antifungal activity against Rhinocladiella aquaspersa; assay type: functional
Method in brief: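 Dematiaceous fungi were tested by the EUCAST spore-forming mold reference procedure: flat-bottom microdilution plates, RPMI 1640 plus 2% glucose, inoculum 2 × 105 to 5 × 10^5 CFU/ml. Endpoints were read visually at 24 and 48 h. Polyenes and azoles: 100% growth reduction vs drug-free control. CPF: minimum effective concentration. Run in duplicate and repeated twice.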

[23] = Antifungal activity against Cryptococcus neoformans var. neoformans; assay type: functional; details: Cryptococcus deneoformans; method in brief: as §1
Mucor = experiment: Antifungal activity against Mucor species; assay type: functional
Cunninghamella [24] = experiment: Antifungal activity against Cunninghamella species; assay type: functional
Candida albicans = experiment: Antifungal activity against Candida albicans by EUCAST method; assay type: functional; method in brief: as §2

SMILES: CC[C@@H]([C@H](C)O)n1ncn(-c2ccc(N3CCN(c4ccc(OC[C@@H]5CO[C@@](Cn6cncn6)(c6ccc(F)cc6F)C5)cc4)CC3)cc2)c1=O [POSACONAZOLE]
- MIC (Fusarium oxysporum [1]): 0.12 µg/mL (≈ 0.171 µM)
- MFC (Cryptococcus gattii [2]): 0.125 µg/mL (≈ 0.178 µM)
- MIC (Saccharomyces cerevisiae [3]): 0.66 µg/mL (≈ 0.942 µM)
- MFC (Clavispora lusitaniae): 0.06 µg/mL (≈ 0.0856 µM)
- MFC (Scedosporium apiospermum): 1 µg/mL (≈ 1.43 µM)
- MFC (Rhizopus [4]): > 2 µg/mL
- MIC (Fusarium solani): 1 µg/mL (≈ 1.43 µM)
- MIC (Candida parapsilosis): 0.05 µg/mL (≈ 0.0713 µM)
- MFC (Aspergillus niger [5]): 1 µg/mL (≈ 1.43 µM)
- MFC (Fusarium oxysporum [6]): 0.25 µg/mL (≈ 0.357 µM)
- MIC (Mucor hiemalis [7]): 1.33 µg/mL (≈ 1.9 µM)
- MIC (Cryptococcus gattii [8]): 0.06 µg/mL (≈ 0.0856 µM)
- MFC (Saccharomyces cerevisiae [9]): > 4 µg/mL
- MFC (Rhizomucor): > 2 µg/mL
- MIC (Cunninghamella [10]): 2 µg/mL (≈ 2.85 µM)
- MIC (Trichosporon asahii [11]): 6 µg/mL (≈ 8.56 µM)
- MIC (Nakaseomyces glabratus [12]): 1.58 µg/mL (≈ 2.25 µM)
- MFC (Nakaseomyces glabratus [13]): > 4 µg/mL
- MIC (Aspergillus fumigatus): 0.37 µg/mL (≈ 0.528 µM)
- MFC (Trichosporon asahii [14]): > 8 µg/mL
- MIC (Absidia [15]): 0.33 µg/mL (≈ 0.471 µM)
- MIC (Rhizopus [16]): 0.78 µg/mL (≈ 1.11 µM)
- MFC (Absidia [17]): 0.5 µg/mL (≈ 0.713 µM)
- MIC [18]: 0.14 µg/mL (≈ 0.2 µM)
- MFC [19]: > 8 µg/mL
- MIC (Aspergillus niger [20]): 0.26 µg/mL (≈ 0.371 µM)
- MFC (Mucor hiemalis [21]): 2 µg/mL (≈ 2.85 µM)
- MIC (Sporothrix schenckii): 0.25 µg/mL (≈ 0.357 µM)
- MIC (Rhizopus arrhizus): 1.89 µg/mL (≈ 2.7 µM)
- MIC (Geotrichum candidum): 0.37 µg/mL (≈ 0.528 µM)
- MFC (Curvularia lunata): 0.5 µg/mL (≈ 0.713 µM)
- MFC [22]: 0.125 µg/mL (≈ 0.178 µM)
- MFC [23]: 0.125 µg/mL (≈ 0.178 µM)
- MFC (Mucor): 2 µg/mL (≈ 2.85 µM)
- MFC (Cunninghamella [24]): 2 µg/mL (≈ 2.85 µM)
- MIC (Candida albicans): 0.14 µg/mL (≈ 0.2 µM)
